MRP-1 activ = H69AR viability gain despite doxorubicin, primary screen, MRP-1 activator project, H69AR cells, CellTiter-Glo; 0.61% of 140,000 active; viability rescue; viability increase, % at 10 µM; AID 799, 2007;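 active = viability gain under doxorubicin at or above a set limit, the compound median plus 3 SD, cut at about 4.7% in these data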;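 also: MRP-1 overexpressing cells given doxorubicin 25 µM after compound pretreatment; 18-22 h compound pretreatment then 72 h with doxorubicin before readout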
Yeast growth inh = growth inhibitors of yeast BB579 in restrictive medium, primary screen, yeast lifespan-shortening project, S. cerevisiae; OD615, 48 h; inhibition, % at 10 µM; 0.51% of 140,000 active;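 active = inhibition above a set limit, 3 SD over the mean compound inhibition, cut at about 44% in these data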
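Test system: Saccharomyces cerevisiae DeaD strain BB579, replicative lifespan model yeast | Buffer or medium: Restrictive CSMM-D medium | Doses: One dose, 10 µM compound with 0.25% DMSO | Incubation: 48 h exposure, 30 °C | Detection: Culture absorbance at 615 nm | Control set: Amphotericin B at 10 µg/mL as positive control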
Yeast life ext = compounds extending yeast replicative lifespan, primary screen, S. cerevisiae, OD615 | inhibition of the nicotinamide effect, % at 10 µM | S. cerevisiae growth with nicotinamide; deaD strain in restrictive glucose medium | AID 775, 2007 | 0.68% of 130,000 active;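 active = inhibition above a set limit, placed 3 SD over the median of all compounds, cut at about 26% in these data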
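Buffer or medium: CSMM-D glucose medium, restrictive; test system: modified budding yeast, DeaD strain; compound: single dose 10 µM compound, 0.25% DMSO; schedule: culture preincubation 4 h, compound exposure 48 h, both 30 °C; detection: optical density (absorbance) at 615 nm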
Phagocytosis inh = inhibitors of macrophage phagocytosis, primary screen, imaging, J774A.1 cells, IgG beads; J774A.1 macrophage IgG-bead phagocytosis; inhibition, % at 5 µM; 0.07% of 110,000 active; AID 1029, 2008;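 active = inhibition above the mean of the plate negative controls plus 5 SD, cut at about 13% in these data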;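 also: phagocytic index as fraction of beads internalized from green versus red external bead signal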
SDO1 yeast rescue = growth rescue of sdo1-depleted yeast, primary screen, S. cerevisiae, bone marrow failure model | S. cerevisiae sdo1-depleted JHY4D growth rescue, OD600 30 h; stronger effect = higher value; pdr5 snq2 efflux-pump mutant strain | z-score at 10 µM | 0.21% of 140,000 active | AID 817, 2007;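 active = z-score above 3 at both the 24 hr and the 30 hr optical density reads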
MRP reversal = reversal of MRP1-mediated doxorubicin resistance, primary screen, H69AR cells, doxorubicin co-treatment | H69AR cells + 2 uM doxorubicin, CellTiter-Glo, 72 h | 0.04% of 85,000 active | differential viability (reversal), % at 10 µM;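 active = viability drop by adding the cancer drug above about 55%, with treated viability meeting a 40% cutoff, limit read from the data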;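 also: larger differential means the compound sensitizes cells more to doxorubicin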
Hits are given with their value; [ ] = remark or other dose. Only some compounds are listed: those with a hit (about 2.1% of all), similar ones and a draw of the others.

What do the screens show for `Cn1nc(-c2ccc(Cl)cc2)nc2c(=O)n(C)c(=O)nc1-2`?
MRP-1 activ: inactive; Yeast growth inh: 100; Yeast life ext: inactive; SDO1 yeast rescue: inactive; MRP reversal: inactive

How did COc1c(C)cc(Br)cc1C(=O)Nc1ccc(C)cc1[N+](=O)[O-] do in these assays?
MRP-1 activ: inactive; Yeast growth inh: inactive; Yeast life ext: inactive; Phagocytosis inh: inactive; SDO1 yeast rescue: inactive

What do the screens show for `O=C(/C=C/c1ccccc1)c1ccccc1`?
MRP-1 activ: inactive; Yeast growth inh: inactive; Yeast life ext: inactive; SDO1 yeast rescue: inactive; MRP reversal: inactive

Results for COc1ccc2c(C)cc(SCn3nnc4ccccc4c3=O)nc2c1 ?
MRP-1 activ: inactive; Yeast growth inh: inactive; Yeast life ext: inactive; Phagocytosis inh: inactive; SDO1 yeast rescue: inactive

How did CC1CN(C(=O)N[C@@H](Cc2ccccc2)C(=O)O)CC(C)O1 (some centres not stated) do in these assays?
MRP-1 activ: inactive; Yeast growth inh: inactive; Yeast life ext: inactive; Phagocytosis inh: inactive; SDO1 yeast rescue: inactive; MRP reversal: inactive

Results for O=C(Nc1nc(-c2ccc(Oc3ccccc3)cc2)cs1)C1=COCCO1 ?
MRP-1 activ: 7.1; Yeast growth inh: inactive; Yeast life ext: inactive; Phagocytosis inh: inactive; SDO1 yeast rescue: inactive

How did NC1=NC(=O)/C(=C/c2cn(CCC(=O)O)nc2-c2ccc(Cl)cc2)S1 do in these assays?
MRP-1 activ: 5.5; Yeast growth inh: inactive; Yeast life ext: inactive; Phagocytosis inh: inactive; SDO1 yeast rescue: inactive

What do the screens show for `COc1ccc(N(C(=O)Cn2cnc3ccccc32)C(C(=O)NC2CCCCC2)c2ccccc2)cc1` (configuration not stated)?
MRP-1 activ: 13; Yeast growth inh: inactive; Yeast life ext: inactive; Phagocytosis inh: inactive; SDO1 yeast rescue: inactive

What do the screens show for `O=Cc1c(Sc2ccccc2)nc2ccccn2c1=O`?
MRP-1 activ: inactive; Yeast growth inh: 64.8; Yeast life ext: inactive; Phagocytosis inh: inactive; SDO1 yeast rescue: inactive; MRP reversal: inactive

How did O=C(CSc1nncn1-c1ccccc1)Nc1ccc(N2CCOCC2)cc1 do in these assays?
MRP-1 activ: inactive; Yeast growth inh: inactive; Yeast life ext: inactive; Phagocytosis inh: inactive; SDO1 yeast rescue: inactive; MRP reversal: inactive

What do the screens show for `CCN(CC)CCSc1nc(O)c(-c2ccccc2)c(=O)[nH]1`?
MRP-1 activ: inactive; Yeast growth inh: inactive; Yeast life ext: inactive; Phagocytosis inh: inactive; SDO1 yeast rescue: inactive; MRP reversal: inactive

What do the screens show for `O=C(/C=C/c1ccccc1)c1cc(Br)ccc(=O)c1O`?
MRP-1 activ: inactive; Yeast growth inh: 88; Yeast life ext: inactive; Phagocytosis inh: inactive; SDO1 yeast rescue: inactive

How did O=C(OCc1ccc([N+](=O)[O-])cc1)C1CC(=O)N(c2ccccc2)C1 (configuration not stated) do in these assays?
MRP-1 activ: inactive; Yeast growth inh: inactive; Yeast life ext: inactive; Phagocytosis inh: inactive; SDO1 yeast rescue: inactive; MRP reversal: inactive

Results for CCCCC(=O)O[C@]1(C(=O)CO)CC[C@H]2[C@@H]3CCC4=CC(=O)CC[C@]4(C)[C@H]3[C@@H](O)C[C@@]21C ?
MRP-1 activ: inactive; Yeast growth inh: inactive; Yeast life ext: inactive; SDO1 yeast rescue: inactive; MRP reversal: inactive

How did O=C(N/N=C/c1ccccn1)c1cc(-c2cccc3ccccc23)n[nH]1 do in these assays?
MRP-1 activ: inactive; Yeast growth inh: inactive; Yeast life ext: inactive; Phagocytosis inh: inactive; SDO1 yeast rescue: inactive

Results for S=C(Nc1ccc(Oc2ccccc2)cc1)NC1CCCCC1 ?
MRP-1 activ: inactive; Yeast growth inh: inactive; Yeast life ext: inactive; Phagocytosis inh: inactive; SDO1 yeast rescue: inactive

What do the screens show for `COc1ccccc1-c1c(C)oc2cc(OC(=O)c3ccco3)ccc2c1=O`?
MRP-1 activ: inactive; Yeast growth inh: inactive; Yeast life ext: 32; Phagocytosis inh: inactive; SDO1 yeast rescue: inactive; MRP reversal: inactive

What do the screens show for `CCOC(=O)c1c(C)c(C(=O)NCc2ccc3c(c2)OCO3)c(C)n1CC`?
MRP-1 activ: inactive; Yeast growth inh: inactive; Yeast life ext: inactive; Phagocytosis inh: inactive; SDO1 yeast rescue: inactive; MRP reversal: inactive

Results for O=C(CC(=O)c1ccccc1O)c1ccc(F)cc1 ?
MRP-1 activ: inactive; Yeast growth inh: 53; Yeast life ext: inactive; Phagocytosis inh: inactive; SDO1 yeast rescue: inactive

How did COc1ccccc1-c1ccc(C(=O)O)o1 do in these assays?
MRP-1 activ: inactive; Yeast growth inh: inactive; Yeast life ext: inactive; Phagocytosis inh: inactive; SDO1 yeast rescue: inactive; MRP reversal: inactive

Results for N#Cc1ccc(-c2ccc(OCC(=O)NCCc3ccccc3)cc2)cc1 ?
MRP-1 activ: inactive; Yeast growth inh: inactive; Yeast life ext: 46; Phagocytosis inh: inactive; SDO1 yeast rescue: inactive

How did Cc1ccc(Nc2nnc(-c3ccc(N4CCOCC4)c([N+](=O)[O-])c3)c3ccccc23)cc1 do in these assays?
MRP-1 activ: 5.2; Yeast growth inh: inactive; Yeast life ext: inactive; Phagocytosis inh: inactive; SDO1 yeast rescue: inactive

What do the screens show for `Cc1cccc(NC(=O)Cn2c(=O)n(Cc3ccco3)c(=N)c3c4c(sc32)COC(C)(C)C4)c1`?
MRP-1 activ: 9.4; Yeast growth inh: inactive; Yeast life ext: inactive; Phagocytosis inh: inactive; SDO1 yeast rescue: inactive; MRP reversal: inactive

Results for Nc1c2c(nc3sc4c(c13)CCCC4)CCCCCC2 ?
MRP-1 activ: inactive; Yeast growth inh: inactive; Yeast life ext: inactive; Phagocytosis inh: inactive; SDO1 yeast rescue: inactive

What do the screens show for `Cc1ccc(C(=O)c2no[n+]([O-])c2C(=O)c2ccc(C)cc2)cc1`?
MRP-1 activ: inactive; Yeast growth inh: inactive; Yeast life ext: 27; Phagocytosis inh: inactive; SDO1 yeast rescue: inactive

What do the screens show for `Cc1ccc(S(=O)(=O)N(C(=O)c2ccncc2)c2ccc(OC(=O)c3ccncc3)c3ccccc23)c(C)c1`?
MRP-1 activ: inactive; Yeast growth inh: inactive; Yeast life ext: 37; Phagocytosis inh: inactive; SDO1 yeast rescue: inactive

Results for Cn1c(=O)c2c(=O)cc(NNC(=O)C(C)(C)C)[nH]c2n(C)c1=O ?
MRP-1 activ: inactive; Yeast growth inh: inactive; Yeast life ext: 28; Phagocytosis inh: inactive; SDO1 yeast rescue: inactive

How did COc1ccccc1C/C(N)=N/OC(=O)COc1ccccc1C do in these assays?
MRP-1 activ: inactive; Yeast growth inh: inactive; Yeast life ext: inactive; SDO1 yeast rescue: inactive

Results for O=C(NC(=S)N1CCc2ccccc21)c1ccccc1Br ?
MRP-1 activ: inactive; Yeast growth inh: inactive; Yeast life ext: 27.4; Phagocytosis inh: inactive; SDO1 yeast rescue: inactive

How did COc1ccc(-c2nnn(CC(=O)N(C3CCCCC3)C(C)C(=O)NC3CCCC3)n2)cc1OC (configuration not stated) do in these assays?
MRP-1 activ: inactive; Yeast growth inh: inactive; Yeast life ext: inactive; Phagocytosis inh: inactive; SDO1 yeast rescue: inactive; MRP reversal: inactive

Screening data as filed in PubChem.
